Screens deposited in PubChem BioAssay by several laboratories.
Most compounds without a hit are left out; they make up all but 12% or so of the library.
CHOP inh – blocks CHOP induction under ER stress. inhibition, % at 10 µM. CHO-K1 CHOP-promoter luciferase, tunicamycin-induced, 15-18 h. actives 3.8% (n = 220,000);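 active = compounds that reduced the stress-induced luciferase reporter signal by more than about 70% of percent inhibition, limit read from the data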
Arbovirus anti – blocks arbovirus infection; AID 1251; inhibition, % at 10 µM; actives 0.37% (n = 200,000); arbovirus infection cell-based antiviral screen; in the data active = inhibition above about 30%
Wee1 stabilizer – blocks degradation of human Wee1 kinase; P30291; HeLa Luc-Wee1K328M stability, luciferase luminescence; 100% = proteasome inhibitor MG132 effect; reporter increase, % at 5 µM; actives 1.2% (n = 220,000); AID 1321;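 active = activation above the mean of all tested compounds plus 3 SD, set per screening run, cut at about 8.8% in these data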;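 note: cells exposed to compound for 20 h before luminescence read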
Rad51 HR inh – Rad51 (human) homologous recombination inhibition; hRad51 DNA strand exchange, fluorescence dequenching; inhibition, % at 10 µM; actives 0.085% (n = 200,000);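 active = inhibition above 40% at the single screening dose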
Target sequence (Q06609 whole entry, looked up): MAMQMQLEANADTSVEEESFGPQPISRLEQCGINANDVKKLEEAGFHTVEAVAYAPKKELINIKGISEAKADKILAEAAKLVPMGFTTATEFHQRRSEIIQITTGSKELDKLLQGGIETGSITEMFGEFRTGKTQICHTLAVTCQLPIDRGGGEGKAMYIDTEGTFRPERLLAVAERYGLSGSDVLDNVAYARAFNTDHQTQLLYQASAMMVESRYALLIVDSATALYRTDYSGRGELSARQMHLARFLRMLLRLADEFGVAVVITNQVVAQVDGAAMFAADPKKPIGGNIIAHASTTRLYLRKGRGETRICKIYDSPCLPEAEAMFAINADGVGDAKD
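Test system: preformed human Rad51 ssDNA filaments. Compound dosing: single dose, 10 µM final compound. Incubation: filaments 15 min 37 °C, then compound 30 min. Technique: FRET fluorescence dequenching, excitation 485 nm, emission 520 nm. Read-out basis: percent inhibition from fluorescence, normalised to plate control and blank means. Benchmarks: plate controls and plate blanks.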
Lmaj promast – inhibitors of Leishmania major promastigote growth. Leishmania major promastigotes, resazurin fluorescence viability. inhibition, % at 10 µM. actives 9% (n = 200,000). AID 1063;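 note: promastigotes grown with compound for 44 hours at 28 °C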
PKD1 inh – inhibitors of human PKD1 kinase; Q15139; PKD1 kinase fluorescence polarization assay; inhibition, % (no concentration beside the values); actives 0.056% (n = 200,000); AID 797
Hits are given with their value; 0 = inactive; - = no result shown. Cut-off read from the data, not from the text of the source, unless noted: active = inhibition above about 50%; inactive = the rest.

SMILES	CHOP inh	Arbovirus anti	Wee1 stabilizer	Rad51 HR inh	Lmaj promast	PKD1 inh
COc1ccc(NC(=S)N2C3CCC2CC(NC(=O)NC24CC5CC(CC(C5)C2)C4)C3)c(OC)c1 (configuration not stated)	0	0	0	0	0	0
CCOc1ccc2sc(NS(=O)(=O)c3ccc(OC)c(OC)c3)nc2c1	0	0	0	0	0	0
Cc1ccc(OCc2cnc(Cl)s2)c(C)c1	0	0	0	0	0	0
CNC(=O)CN(c1ccc(F)cc1)S(=O)(=O)c1cc(C)ccc1OC	0	0	0	0	0	0
COc1ccccc1/C=C/C(=O)/C=C/c1ccccc1O	101	-	0	0	-	-
Cc1cccc(C)c1NC(=O)CS(=O)CC(=O)NCC1OCCc2ccccc21 (configuration not stated)	0	0	0	0	0	0
CN(CC(=O)Nc1ccc(F)c(F)c1F)c1cnccn1	74.3	0	0	0	0	0
O=C(NC1CCCCC1)N1CCCC(CNS(=O)(=O)Cc2ccccc2)C1 (configuration not stated)	0	0	0	0	0	0
CCn1c(=O)c([N+](=O)[O-])c(NCCc2ccccc2)c2ccccc21	0	0	0	0	100	0
COc1ccc(NS(=O)(=O)c2cc(NC(=O)c3cnccn3)ccc2N2CCCC2)cc1	0	0	0	0	93	0
CSc1nc2n(n1)C(c1cccs1)C1=C(CCCC1=O)N2 (configuration not stated)	0	0	0	-	0	0
Cc1ccc(C(=O)OCC(=O)Nc2sc3c(c2C#N)CCC3)cc1	0	0	0	0	52	0
CCOC(=O)c1cc(-c2ccc(OC)cc2)nc2c1c(C)nn2CCC#N	0	0	0	0	0	0
Cc1cc(CSc2nc(C)cc(=O)[nH]2)c2ncccc2c1	87	0	0	0	0	0
C/C(=N\NC(=S)NC1CCCCC1)c1cccc(C(F)(F)F)c1	0	-	0	0	-	-
Nc1ccc(O)cc1C(=O)OCC(=O)c1ccc(C2CCCCC2)cc1	0	0	0	0	60	0
CCOC(=O)c1cc(-c2ccc(OC)cc2OC)nn1-c1ccc(C(=O)O)cc1	0	0	0	0	0	0
CCOCC(=O)Nc1nc(-c2ccccc2)c(CC)s1	0	0	0	0	0	0
CN(c1cccc(NC(=O)c2ccc(N(C)S(=O)(=O)c3ccccc3)cc2)c1)S(C)(=O)=O	0	0	0	0	61.7	0
Cc1c(C(=O)Nc2cccc(N(C)S(C)(=O)=O)c2)cccc1[N+](=O)[O-]	0	0	0	-	0	0
Cc1ccc(N(CC(=O)NC(C)(C)C)C(=O)CNC(=O)c2cccs2)cc1C	0	0	0	0	0	0
Cc1cccc(/C(N)=N/OC(=O)N2c3ccccc3Sc3ccccc32)c1	0	0	0	0	71	0
Cc1nn(C)cc1CN1CCCC(C(=O)c2ccc(-c3ccccc3)cc2)C1 (configuration not stated)	0	0	0	0	90	0
O=c1c2sccc2nc(SCc2ccc([N+](=O)[O-])cc2)n1Cc1ccccn1	0	0	0	0	63	0
CC(C)(C)NC(=O)C(c1ccccn1)N(C(=O)C1CSC(=O)C1)c1ccc(F)cc1 (configuration not stated)	0	0	0	0	0	0
SMILES	CHOP inh	Arbovirus anti	Wee1 stabilizer	Rad51 HR inh	Lmaj promast	PKD1 inh
COc1ccccc1Nc1nc(-c2sc(NC(=O)CC(C)C)nc2C)cs1	0	0	0	0	67.2	0
COC(=O)c1ccccc1NC(=O)NC1CCN(Cc2ccccc2)CC1	0	0	0	0	0	0
O=C(c1cccc(F)c1)N1CCN=C1SCc1cccnc1	86	0	0	0	0	0
COc1ccc(OC)c(C2NC(=O)c3sc(=S)n(-c4ccccc4)c3N2)c1 (configuration not stated)	90	0	0	0	0	0
CCC(C)(C)C1CCc2c(sc(NC(=O)c3ccccc3C(=O)O)c2C#N)C1 (configuration not stated)	0	-	0	0	-	-
O=S(=O)(c1cc(Cl)ccc1Cl)N1CCN(Cc2ccc3c(c2)OCO3)CC1	0	0	0	0	0	0
CCOc1ccccc1CN1CCN(S(C)(=O)=O)CC1	0	0	0	0	82	0
CC1CCN(C(=O)CNC(=O)c2cccc(OC(F)F)c2)CC1	0	0	0	0	0	0
COc1ccc(COCC(O)CN(Cc2ccco2)Cc2ccccc2O)cc1 (configuration not stated)	0	0	0	0	0	0
COc1ccc2c(c1)[nH]c1c(=O)n(CCCn3ccnc3)cnc12	0	0	0	0	0	0
Clc1ccc(CSc2cc3c(nn2)-c2ccccc2CC3)cc1	77	0	0	0	0	0
O=C(NC1C/C(=N/O)c2cc3c(cc21)OCO3)C(F)(F)F (configuration not stated)	0	0	0	0	0	0
C/C(=N\Nc1nc(N2CCCCCC2)nc(N2CCCCCC2)n1)c1ccccc1	0	0	0	0	51.0	0
Nc1cccc2c1C(=O)N(Cc1cccc(Cl)c1)C2=O	0	0	11.2	0	0	0
OCCNc1nc(Nc2cccc(O)c2)nc2ccccc12	0	-	0	0	-	-
O=c1c2ccccc2nc(SCc2ccccc2)n1Cc1ccco1	0	0	0	0	0	0
CCOC(=O)c1sc(N)c(C(=O)OCC)c1C	0	-	0	-	-	-
Brc1cccc(-c2nnc(-c3ccccc3)o2)c1	75	0	0	0	0	0
Cc1cc(-c2nnc3n2N=C(c2ccc(F)cc2)CS3)n[nH]1	0	-	0	0	-	-
CCc1cc2c(=O)c(-c3cscn3)coc2c(CN(C)C)c1O	0	38	0	0	0	0
COC(=O)c1cccc(NC(=O)C(C)(C)C)c1	0	-	0	0	-	-
COc1ccc(Nc2nc(N3CCCC3)c3ccccc3n2)cc1	0	0	0	0	100.4	0
CCOCCCNCC(=O)N1CCN(S(=O)(=O)c2ccc(C)cc2)CC1	0	0	0	0	88	0
COc1ccc2cc(C(c3nnnn3C(C)(C)C)N3CCc4ccccc4C3)c(=O)[nH]c2c1 (configuration not stated)	0	0	0	-	99	0
CCCn1c(SCC(=O)OCC)nc(C(F)(F)F)cc1=O	0	0	0	0	0	0
SMILES	CHOP inh	Arbovirus anti	Wee1 stabilizer	Rad51 HR inh	Lmaj promast	PKD1 inh
C#CCSc1nc(N)c2c(n1)OC(N)=C(C#N)C2c1cccnc1 (configuration not stated)	0	0	0	0	76	0
COc1ccc(C(=O)/C=C/c2ccc(OC3CSC3)cc2)cc1OC	0	0	0	0	0	0
CNS(=O)(=O)c1ccc(NS(=O)(=O)c2ccccc2F)cc1	0	0	0	0	0	0
COC(=O)c1ccccc1NC(=O)CSc1nnc(-c2ccc(OC)cc2)n1C	0	0	0	0	0	0
CCOc1ccc(OCC)c(-c2c(=O)n(OCc3ccccc3C(=O)OC)c3ccccc3[n+]2[O-])c1	0	0	0	0	79	0
CCN(CC)CCC(=O)c1ccc(F)cc1	0	0	0	0	80.0	0
CC(C)COc1ccc(C(=O)CCN2CCCCC2)cc1	0	0	0	0	96	0
O=C(O)c1cc(-c2ccc(/C=C3/SC(=S)N(Cc4ccccc4)C3=O)o2)ccc1Cl	0	0	0	0	0	0
